High-throughput results: PubChem, Johns Hopkins Ion Channel Center
RGS4 act: potentiators or activators of RGS4 | HEK293 M3R/inducible RGS4, carbachol calcium flux Fluo4; active compounds read low | B-score at 10 µM | actives 0.92% (n = 310,000);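 active = B-score of the integrated calcium signal more than 4 SD below the library mean, with starting fluorescence not abnormally high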;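 note: negative B-score means reduced calcium response which marks RGS4 activation or potentiation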
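Material: M3R-expressing HEK293 line, RGS4 induced by doxycycline | Schedule: Overnight RGS4 induction, 30 min dye load 37 °C, 20 min compound RT | Measured by: Fluo4 fluorescence kinetic imaging of calcium | Read-out: Integrated calcium ratio converted to B score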
RGS4 inh: human RGS4 inhibition | HEK293 M3R/RGS4 inducible, Fluo-4 calcium flux; active compounds read high; triggered by carbachol at its EC20 | AID 463165 | B-score at 10 µM | actives 0.45% (n = 310,000) | P49798;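 active = B-score, a plate-corrected calcium signal, over three deviations above library mean, with baseline fluorescence within five deviations of library mean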;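 note: RGS4 expression induced by doxycycline in cells with stable M3 receptor; B-score is computed from the integrated fluorescence ratio over baseline after carbachol; higher B-score means a larger calcium signal and so more RGS4 inhibition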
MrgX1 antag: blocks BAM8-22 activation of human MrgX1 receptor; AID 588676; B-score at 10 µM; MRGX1-HEK293 calcium flux, Fluo-4, BAM8-22 antagonism; active compounds read low; Q96LB2; actives 1.3% (n = 310,000);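 active = calcium-response B-score plate-corrected more than 3 library SD below zero, starting fluorescence within 5 deviations, no agonist response on first addition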;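 note: peak minus trough fluorescence over baseline after final BAM8-22 challenge near maximal dose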
Target sequence (Q96LB2 whole entry, looked up): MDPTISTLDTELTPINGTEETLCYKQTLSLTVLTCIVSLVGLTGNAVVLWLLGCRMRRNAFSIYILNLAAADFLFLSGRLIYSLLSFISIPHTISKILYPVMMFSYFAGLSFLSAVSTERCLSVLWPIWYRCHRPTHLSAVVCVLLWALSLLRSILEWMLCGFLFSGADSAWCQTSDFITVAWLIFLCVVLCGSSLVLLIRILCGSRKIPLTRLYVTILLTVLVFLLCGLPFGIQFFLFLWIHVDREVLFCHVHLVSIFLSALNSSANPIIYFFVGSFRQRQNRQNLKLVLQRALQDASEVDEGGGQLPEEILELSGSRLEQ
MrgX1 allo act: human MrgX1 positive allosteric modulation, primary screen; Q96LB2; MrgX1-HEK293, Fluo-4 calcium flux, FDSS; active compounds read high; B-score at 10 µM; actives 0.63% (n = 310,000);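 active = plate-corrected calcium response at least 3 library SD above typical, normal starting fluorescence, not activating the receptor alone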;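 note: compound read alongside a low EC10 to EC30 dose of BAM8-22 agonist; peak minus trough fluorescence over baseline measured at the second addition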
MrgX1 agonist: activates human MrgX1 receptor signaling; actives 0.44% (n = 310,000); Q96LB2; B-score at 10 µM; MrgX1-HEK293 cells, Fluo-4 calcium fluorescence, agonist mode; active compounds read high;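 active = calcium response B-score plate-corrected fluorescence ratio at least 3 library SD, with starting fluorescence B-score inside 5 SD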
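System: HEK293 cells stably expressing human MrgX1 receptor; Dosing: test compound in the initial addition of three; Schedule: overnight plating, then 30 min 37 °C plus 30 min room-temperature dye loading; Detection: kinetic calcium dye fluorescence, Fluo-4 NW; Controls: per-plate positive and negative controls for Z′ factor.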
Numbers without * were called inactive; i = inactive; · = no result given. Sampled rows, rich in hits. Any-hit rate of the full collection: about 3.5%.

SMILES	RGS4 act	RGS4 inh	MrgX1 antag	MrgX1 allo act	MrgX1 agonist
COc1ccccc1NC(=O)C1=C(C)NC(SCC(=O)Nc2ccc(C(=O)O)cc2)=C(C#N)C1c1cccs1 (stereo unspecified)	i	i	i	i	i
CC[C@@H](C)[C@H](CNC)NC[C@@H](Cc1cccc2ccccc12)NCCc1cccc(C(F)(F)F)c1	-9.31*	i	i	i	i
O=c1c2ccccc2nc(/C=C/c2c[nH]c3ccccc23)n1CCO	-7.43*	i	i	i	i
COc1cccc(OC)c1C(=O)N1CCNCC1	i	i	i	i	i
COc1ccc(N2CC(O)(c3ccc(OC(F)F)cc3)[N+]3=C2CCCC3)cc1 (stereo unspecified)	-8.33*	i	i	i	i
Cc1ccc(S(=O)(=O)NCC(=O)N(CC(=O)NCc2ccco2)Cc2ccccc2)cc1	i	i	i	i	35.9*
C/C(=N\NC(=O)COc1ccc(C)cc1Br)c1cc([N+](=O)[O-])cs1	i	i	i	i	i
CCN(CC)CCCNC(=O)c1ccc(N2CCCCC2)c(NS(=O)(=O)c2ccc(C)cc2)c1	i	i	i	i	26.6*
Cc1ccc(/C=C2\Oc3c(ccc(O)c3CN3CCN(C)CC3)C2=O)cc1	-9.6*	i	i	i	i
Cc1ccc(-c2nc3ccccn3c2Nc2ccccc2)o1	i	i	i	i	i
O=C1NN(c2ccc(Cl)c(Cl)c2)C(=O)/C1=C/c1cccc(OC(=O)c2cccs2)c1	i	25.4*	i	i	i
Cc1cccc2cc(/C=C/C(=O)c3ccco3)c(Cl)nc12	i	i	i	i	i
CCOc1ccc(N2C(=O)CC(Sc3nc(-c4cccs4)cc(C(F)(F)F)c3C#N)C2=O)cc1 (stereo unspecified)	i	i	-7.06*	i	i
Cc1nnc2sc(SCc3ccc(Cl)cc3)nn2c1=O	i	i	-6.62*	i	i
Cc1c(O)ccc2cc(S(=O)(=O)c3ccccc3)c(=O)oc12	-7.77*	i	i	i	i
CC(C)(C)C(=O)O/N=C(\N)c1c(Cl)cccc1Cl	-9.09*	i	i	i	i
ONC(=Nc1ccccc1)c1ccc(Cl)cc1	i	i	i	i	i
Cc1cc(C=C2C(=O)c3ccccc3C2=O)c(C)n1-c1ccccc1	i	i	i	8.53*	i
Cc1cc(NC(=O)CCS(=O)(=O)c2nc(-c3ccccc3)cc(C(F)(F)F)n2)no1	·	·	i	i	i
CCC1=NN(C(=O)c2ccc(Br)cc2)C(O)(c2ccccc2)C1 (stereo unspecified)	i	i	i	i	29.6*
O=C(O)c1ccccc1Nc1cc(Cl)c2nonc2c1[N+](=O)[O-]	i	i	i	i	i
COc1ccc(CN=Cc2[nH]c3ccc(Br)c(Cl)c3c2O)cc1	i	i	i	i	36.8*
Cc1ccc(-c2noc(CNC(=O)COc3ccccc3C)n2)cc1	i	i	i	i	i
C=CCNC(=S)NNC(=O)c1ccc([N+](=O)[O-])cc1	i	i	-7.91*	i	i
O=C(CSc1nnc(NC(=O)c2ccccc2F)s1)NCc1ccco1	i	i	i	i	i
SMILES	RGS4 act	RGS4 inh	MrgX1 antag	MrgX1 allo act	MrgX1 agonist
CN1/C(=C\C=O)C(C)(C)c2ccccc21	i	i	i	i	i
CCOC(=O)c1c(C)[nH]c(C)c1S(=O)(=O)N(C)CC(=O)NCc1ccc(F)cc1	i	i	i	i	i
COCCNC(=O)NC(=O)CN1C(=O)NC(Cc2c[nH]c3ccccc23)C1=O (stereo unspecified)	i	i	i	i	i
C=CCOc1ccc(/C=C/C(=O)OCC(=O)NCC(=O)Nc2c(C)cc(C)cc2C)cc1	i	i	i	i	i
S=C(NCCC(c1ccccc1)c1ccccc1)Nc1ccc(Cl)cc1	-7.91*	i	i	i	i
O=C1NC2(CCCCC2)C(=O)N1Cc1ccc([N+](=O)[O-])cc1	i	i	-7.18*	i	i
CSc1ccc(NS(=O)(=O)c2ccc(-n3cnnn3)cc2)cc1	i	i	i	i	i
O=C(CS(=O)(=O)Nc1ccc(F)cc1Cl)Nc1ccc(F)cc1Cl	i	i	i	i	i
